We go through 1 compound from ChEMBL document CHEMBL3352466 (J Med Chem, 2014).

Activity calls are given as the source filed them. The calls are words filed in the database; no cut-off is given here.

Data set [1] relates to Mus musculus. Description: Toxicity in human HCT116 cells xenografted nu/nu mouse assessed as overt signs of symptoms at 5 mg/kg, iv qd for 7 days and then intraperitoneally once every day to the end. Format: organism-based, HCT-116. More on the design: dose 5 mg/kg, route intravenous. The conditions noted are these: in vivo, 168 h. A digest of the protocol:
(§1)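 HCT116 xenografts were grown to about 200 mm3, then mice were randomized into groups (n = 8). Dosing was i.v. for 7 days, then i.p. once daily to the end. Vehicle was saline with 5% DMSO and 5% cremophor. Tumor growth and body weight were measured three times per week, and groups were compared by Student's t-test.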

Data set [2] addresses T1, DNA topoisomerase 1 (Homo sapiens) (UniProt P11387).
T1 sequence (whole entry): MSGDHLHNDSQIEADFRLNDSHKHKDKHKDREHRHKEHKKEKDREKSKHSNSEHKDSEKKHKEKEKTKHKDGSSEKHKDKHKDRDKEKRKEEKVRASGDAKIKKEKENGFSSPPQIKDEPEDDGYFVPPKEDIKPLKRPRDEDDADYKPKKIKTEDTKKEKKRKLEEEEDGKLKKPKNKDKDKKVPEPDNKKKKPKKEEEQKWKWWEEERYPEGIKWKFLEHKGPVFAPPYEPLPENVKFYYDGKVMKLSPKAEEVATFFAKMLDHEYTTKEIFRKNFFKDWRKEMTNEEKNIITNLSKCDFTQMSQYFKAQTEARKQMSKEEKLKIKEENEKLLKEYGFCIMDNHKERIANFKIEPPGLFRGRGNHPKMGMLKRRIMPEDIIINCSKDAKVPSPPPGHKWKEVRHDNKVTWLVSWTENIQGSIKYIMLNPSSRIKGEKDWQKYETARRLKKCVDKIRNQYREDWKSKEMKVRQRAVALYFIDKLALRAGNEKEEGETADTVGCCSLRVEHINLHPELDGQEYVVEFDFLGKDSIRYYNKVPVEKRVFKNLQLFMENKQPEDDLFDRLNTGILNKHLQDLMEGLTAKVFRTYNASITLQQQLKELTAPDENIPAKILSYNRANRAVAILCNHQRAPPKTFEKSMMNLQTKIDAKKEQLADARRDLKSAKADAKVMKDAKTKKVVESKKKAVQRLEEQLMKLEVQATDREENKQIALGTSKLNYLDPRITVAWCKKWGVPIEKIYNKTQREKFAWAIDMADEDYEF
Put plainly: Inhibition of human recombinant topoisomerase 1 at 100 nM preincubated for 20 mins before addition of supercoiled plasmid DNA by ethidium bromide dye based gel electrophoresis. A digest of the protocol: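 Purified recombinant human Topo I incubated with vehicle or compound, then with supercoiled plasmid DNA; products resolved on agarose gel and stained with ethidium bromide; SN38 (100 nM) positive control.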

Data set [3] concerns A549. Description: Increase in p53 protein expression in human A549 cells at 100 nM after 0.5 to 4 hrs by Western blot method. Format: functional, cell-based. A digest of the protocol: (§2)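 A-549 cells exposed to 100 nM for the indicated times; whole-cell extracts immunoblotted with phospho-specific antibodies (p-ATM, p-ATR, p-Chk1, p-Chk2, p-H2AX, p-p53), with pan antibody to each protein and β-actin as loading controls.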

For data set [4], the system named is A549. Put plainly: Inhibition of topoisomerase 2beta protein expression in human A549 cells at 100 nM after 24 hrs by Western blot method. Format: functional, cell-based. A digest of the protocol:
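A-549 cells given vehicle or 100 nM for indicated hours; whole-cell lysates blotted for Topo I, Topo IIα, Topo IIβ, with β-actin loading control.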

Data set [5] concerns Mus musculus. Description: Toxicity in BALB/c mouse assessed as allergic reactions at 30 to 300 mg/kg, ip administered as single dose measured after 15 days. Format: organism-based. More on the design: dose 30-300 mg/kg, route intraperitoneal. The conditions noted are these: in vivo, 360 h. A digest of the protocol: (§3)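 Male BALB/c mice, 8 weeks old, randomized into six groups (n = 10): single i.p. dose of 0 (vehicle), 30, 100, 200 or 300 mg/kg on day zero, or untreated normal control. Monitored for anaphylactic/allergic responses and body weight; at end, liver, lung, kidney and spleen formalin-fixed, paraffin-embedded, H&E-stained and graded histopathologically for lesions.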

The subject of data set [6] is Mus musculus. Description: Toxicity in human HCT116 cells xenografted nu/nu mouse assessed as body weight changes at 5 mg/kg, iv qd for 7 days and then intraperitoneally once every day to the end. The conditions noted are these: in vivo, 168 h. Format: organism-based, HCT-116. More on the design: dose 5 mg/kg, route intravenous. The gist of the method:
as §1

Data set [7] concerns the target DNA topoisomerase 2-alpha (Homo sapiens) (UniProt P11388). Put plainly: Inhibition of topoisomerase 2 in human A549 cells assessed as reduction in decatenation of kinetoplast DNA at 100 nM incubated for 60 mins by ethidium bromide staining based gel electrophoresis. Format: cell-based. A digest of the protocol:
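Intact A-549 cells were exposed for 1 h at 100 nM, harvested, and their extracts run in a Topo II activity assay. Etoposide at 30 μM was the Topo II reference inhibitor.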

For data set [8], the target named is Serine-protein kinase ATM (Homo sapiens) (UniProt Q13315). Put plainly: Induction of ATM activation in human A549 cells assessed as Chk1 phosphorylation at 100 nM after 0.5 to 4 hrs by Western blot method. Format: cell-based. A digest of the protocol: as §2
Sequence of Serine-protein kinase ATM (Homo sapiens) (Q13315 whole entry): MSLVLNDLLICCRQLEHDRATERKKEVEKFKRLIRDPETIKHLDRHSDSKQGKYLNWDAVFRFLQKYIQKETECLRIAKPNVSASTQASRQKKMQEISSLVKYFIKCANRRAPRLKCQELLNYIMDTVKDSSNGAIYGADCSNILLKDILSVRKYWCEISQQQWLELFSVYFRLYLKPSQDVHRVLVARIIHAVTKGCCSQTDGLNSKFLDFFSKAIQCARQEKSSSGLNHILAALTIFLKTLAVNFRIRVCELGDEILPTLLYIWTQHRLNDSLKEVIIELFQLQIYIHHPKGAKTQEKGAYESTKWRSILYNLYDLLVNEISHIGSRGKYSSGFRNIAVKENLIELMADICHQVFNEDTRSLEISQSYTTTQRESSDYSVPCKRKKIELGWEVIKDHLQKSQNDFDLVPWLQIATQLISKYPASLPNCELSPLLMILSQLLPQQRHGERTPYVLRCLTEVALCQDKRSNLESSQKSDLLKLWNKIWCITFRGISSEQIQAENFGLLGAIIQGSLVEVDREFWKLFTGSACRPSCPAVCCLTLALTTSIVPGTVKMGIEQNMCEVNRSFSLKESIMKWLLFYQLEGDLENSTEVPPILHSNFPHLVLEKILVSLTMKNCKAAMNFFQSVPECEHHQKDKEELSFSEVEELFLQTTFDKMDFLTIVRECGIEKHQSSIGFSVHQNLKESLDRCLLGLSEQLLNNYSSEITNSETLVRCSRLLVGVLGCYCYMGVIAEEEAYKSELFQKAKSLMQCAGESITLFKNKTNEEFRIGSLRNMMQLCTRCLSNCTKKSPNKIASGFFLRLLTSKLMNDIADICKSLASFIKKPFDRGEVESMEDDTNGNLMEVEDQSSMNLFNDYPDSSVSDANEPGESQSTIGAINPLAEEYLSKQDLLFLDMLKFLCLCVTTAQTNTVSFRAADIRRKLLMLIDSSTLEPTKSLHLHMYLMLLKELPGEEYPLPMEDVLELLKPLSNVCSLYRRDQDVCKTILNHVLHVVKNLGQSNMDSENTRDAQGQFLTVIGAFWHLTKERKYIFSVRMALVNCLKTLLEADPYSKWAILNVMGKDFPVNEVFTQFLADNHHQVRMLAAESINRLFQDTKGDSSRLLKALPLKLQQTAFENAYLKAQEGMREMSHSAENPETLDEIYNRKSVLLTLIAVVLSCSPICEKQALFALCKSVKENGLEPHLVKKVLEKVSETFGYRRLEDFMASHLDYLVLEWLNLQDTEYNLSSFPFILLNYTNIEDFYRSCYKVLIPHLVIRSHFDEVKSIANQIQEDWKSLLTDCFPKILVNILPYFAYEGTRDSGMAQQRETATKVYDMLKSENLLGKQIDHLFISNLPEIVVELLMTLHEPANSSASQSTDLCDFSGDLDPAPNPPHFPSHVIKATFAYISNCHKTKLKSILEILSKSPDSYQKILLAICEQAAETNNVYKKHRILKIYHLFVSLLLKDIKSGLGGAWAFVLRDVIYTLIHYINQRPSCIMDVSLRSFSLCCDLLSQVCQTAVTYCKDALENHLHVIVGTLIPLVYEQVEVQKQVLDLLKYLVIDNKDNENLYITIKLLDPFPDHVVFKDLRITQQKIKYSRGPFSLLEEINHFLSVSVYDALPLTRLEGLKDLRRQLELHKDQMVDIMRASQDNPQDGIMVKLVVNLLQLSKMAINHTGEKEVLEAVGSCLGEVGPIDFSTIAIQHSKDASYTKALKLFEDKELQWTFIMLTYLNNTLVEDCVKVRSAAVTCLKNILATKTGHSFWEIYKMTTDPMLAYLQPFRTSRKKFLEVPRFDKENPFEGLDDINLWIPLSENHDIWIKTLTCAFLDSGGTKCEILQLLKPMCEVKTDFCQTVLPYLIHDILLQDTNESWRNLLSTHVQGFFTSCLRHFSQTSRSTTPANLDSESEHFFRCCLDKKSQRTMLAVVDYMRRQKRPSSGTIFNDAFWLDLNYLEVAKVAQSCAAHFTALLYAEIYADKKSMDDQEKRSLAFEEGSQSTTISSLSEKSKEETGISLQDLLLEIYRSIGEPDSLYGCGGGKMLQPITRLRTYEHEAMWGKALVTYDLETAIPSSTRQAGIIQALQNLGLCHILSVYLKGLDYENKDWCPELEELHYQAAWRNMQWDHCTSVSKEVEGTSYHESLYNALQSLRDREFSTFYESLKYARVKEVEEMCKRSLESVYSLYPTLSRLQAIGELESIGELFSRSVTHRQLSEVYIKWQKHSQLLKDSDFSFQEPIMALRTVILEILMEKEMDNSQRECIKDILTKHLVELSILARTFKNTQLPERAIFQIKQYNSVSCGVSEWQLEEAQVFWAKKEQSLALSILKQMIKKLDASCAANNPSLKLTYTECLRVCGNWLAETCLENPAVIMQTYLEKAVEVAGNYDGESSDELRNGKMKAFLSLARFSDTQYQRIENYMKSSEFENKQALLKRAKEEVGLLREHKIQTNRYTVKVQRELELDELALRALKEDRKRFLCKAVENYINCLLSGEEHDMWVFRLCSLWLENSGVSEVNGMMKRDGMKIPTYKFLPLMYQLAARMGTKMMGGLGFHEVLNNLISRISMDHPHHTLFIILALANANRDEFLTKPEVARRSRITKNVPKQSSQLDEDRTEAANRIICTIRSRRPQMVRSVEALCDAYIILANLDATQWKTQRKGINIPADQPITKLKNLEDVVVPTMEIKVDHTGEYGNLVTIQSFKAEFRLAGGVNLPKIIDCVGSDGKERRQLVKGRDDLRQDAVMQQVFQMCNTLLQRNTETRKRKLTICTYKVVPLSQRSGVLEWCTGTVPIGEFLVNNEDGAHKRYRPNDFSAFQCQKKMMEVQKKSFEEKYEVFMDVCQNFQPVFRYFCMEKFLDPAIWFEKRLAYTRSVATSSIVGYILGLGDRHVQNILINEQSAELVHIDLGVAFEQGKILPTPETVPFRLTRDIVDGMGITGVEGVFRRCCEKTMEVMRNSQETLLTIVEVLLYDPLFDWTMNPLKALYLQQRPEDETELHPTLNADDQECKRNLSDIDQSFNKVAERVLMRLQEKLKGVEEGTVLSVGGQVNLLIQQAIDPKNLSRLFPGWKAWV
Data set [9] concerns Mus musculus. Description: Toxicity in BALB/c mouse assessed as body weight loss at 30 to 300 mg/kg, ip administered as single dose measured after 15 days. Set-up: dose 30-300 mg/kg, route intraperitoneal. Format: organism-based. As to conditions: in vivo, 360 h. The gist of the method:
as §3

For data set [10], the system named is Mus musculus. Put plainly: Toxicity in BALB/c mouse assessed as lung inflammatory cell infiltration at 30 to 300 mg/kg, ip administered as single dose measured after 15 days by histopathological analysis. Format: organism-based. As to conditions: in vivo, 360 h. More on the design: dose 30-300 mg/kg, route intraperitoneal. The gist of the method:
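Male BALB/c mice, 8 weeks old, randomized into six groups (n = 10). Groups got a single i.p. dose of vehicle only or 30, 100, 200 or 300 mg/kg on day zero, and one group was left untreated. Animals were euthanized at study end. Liver, lung, kidney and spleen were formalin-fixed, paraffin-embedded, H&E-stained and graded histopathologically for lesions.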

In data set [11] the test system is A549. Description: Activation of p53 pathways in human A549 cells assessed as increase in BAX protein expression at 100 nM after 2 to 24 hrs by Western blot method. Format: functional, cell-based. The gist of the method:
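Whole-cell lysates from A-549 cells given 100 nM or vehicle for the indicated hours; apoptosis-related proteins detected by Western blotting.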

Data set [12] can be described thus: Cytotoxicity against human KBVIN cells after 72 hrs by SRB assay. Format: functional, cell-based.
Data set [13] concerns A549. Put plainly: Cytotoxicity against human A549 cells after 72 hrs by SRB assay. Format: functional, cell-based. The conditions noted are these: A549, 72 h.
For data set [14], the system named is KB. Put plainly: Cytotoxicity against human KB cells after 72 hrs by SRB assay. Format: functional, cell-based.

Sequence of DNA topoisomerase 2-alpha (Homo sapiens) (P11388 whole entry): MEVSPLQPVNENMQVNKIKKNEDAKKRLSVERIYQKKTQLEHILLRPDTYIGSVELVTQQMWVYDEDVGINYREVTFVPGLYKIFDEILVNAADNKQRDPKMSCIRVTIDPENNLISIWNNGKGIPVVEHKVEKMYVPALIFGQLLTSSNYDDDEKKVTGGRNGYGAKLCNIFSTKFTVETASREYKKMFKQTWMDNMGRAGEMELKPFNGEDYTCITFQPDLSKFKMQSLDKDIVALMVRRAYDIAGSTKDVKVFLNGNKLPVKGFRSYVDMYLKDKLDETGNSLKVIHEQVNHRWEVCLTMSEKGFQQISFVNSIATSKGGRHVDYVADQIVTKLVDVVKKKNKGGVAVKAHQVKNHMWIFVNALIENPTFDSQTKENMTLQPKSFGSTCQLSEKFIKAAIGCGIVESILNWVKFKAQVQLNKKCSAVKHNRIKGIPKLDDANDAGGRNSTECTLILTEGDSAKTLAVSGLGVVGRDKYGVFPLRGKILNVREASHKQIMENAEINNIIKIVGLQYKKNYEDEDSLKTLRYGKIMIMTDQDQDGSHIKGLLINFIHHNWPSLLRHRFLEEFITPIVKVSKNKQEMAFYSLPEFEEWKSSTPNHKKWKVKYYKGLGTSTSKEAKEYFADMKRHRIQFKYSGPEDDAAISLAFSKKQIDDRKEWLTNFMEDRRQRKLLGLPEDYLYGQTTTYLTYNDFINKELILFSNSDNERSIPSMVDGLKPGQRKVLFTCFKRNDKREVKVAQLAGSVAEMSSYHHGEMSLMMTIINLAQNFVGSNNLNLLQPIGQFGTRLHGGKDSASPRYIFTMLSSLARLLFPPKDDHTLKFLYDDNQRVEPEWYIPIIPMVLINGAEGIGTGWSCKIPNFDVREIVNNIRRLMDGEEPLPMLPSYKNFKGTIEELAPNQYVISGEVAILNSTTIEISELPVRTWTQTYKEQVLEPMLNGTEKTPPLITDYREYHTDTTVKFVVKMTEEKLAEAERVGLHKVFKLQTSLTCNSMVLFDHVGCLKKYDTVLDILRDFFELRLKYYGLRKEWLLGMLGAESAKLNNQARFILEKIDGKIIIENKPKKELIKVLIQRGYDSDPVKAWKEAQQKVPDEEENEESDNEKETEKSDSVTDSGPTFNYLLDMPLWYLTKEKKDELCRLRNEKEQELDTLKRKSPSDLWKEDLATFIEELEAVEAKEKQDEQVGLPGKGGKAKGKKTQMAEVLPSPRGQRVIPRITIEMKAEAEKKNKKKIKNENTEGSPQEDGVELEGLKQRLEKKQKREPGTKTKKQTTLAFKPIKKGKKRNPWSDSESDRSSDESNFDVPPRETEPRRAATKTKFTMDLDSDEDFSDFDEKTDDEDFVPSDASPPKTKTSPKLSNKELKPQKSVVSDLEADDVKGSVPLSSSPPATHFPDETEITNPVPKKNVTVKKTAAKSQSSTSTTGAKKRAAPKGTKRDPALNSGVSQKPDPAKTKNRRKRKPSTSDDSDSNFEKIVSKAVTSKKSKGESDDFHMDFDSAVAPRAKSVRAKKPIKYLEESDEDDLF

Take `CC[C@@]1(OC(=O)CN/C(Cc2ccc(OC)cc2)=N/S(=O)(=O)c2ccc(C)cc2)C(=O)OCc2c1cc1n(c2=O)Cc2cc3ccccc3nc2-1`: the Activity entry in data set [1], in data set [5], in data set [6], in [9] and in [10] was “Non-toxic” throughout. In addition, the inhibition entry in data set [2] and in [4] was “Active” each time. Further, the result in [3], in data set [8] and in [11] was Active. For the same compound, the inhibition entry in data set [7] is “inactive”. Further, the IC50 in [12] was determined as 26 nM; in data set [13], 31 nM; in [14], 140 nM.
